Reference: publication PMC6089849 (Acta Pharmaceutica Sinica. B, 2018)
Several values for one entry are separate records, joined by “and”; a condition that tells them apart may be missing. Equal entries are not always repeated.

What was measured:
PDE9A2 = PDE9A2 (Homo sapiens, UniProt O76083); assay: In vitro bioassay for inhibition of PDE9; format: biochemical; settings: for IC50: IC50 against PDE9, mean of three independent determinations
[1] = In vitro cell viability assay; format: cell-based; settings: human, SH-SY5Y cells
Method in brief: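 SH-SY5Y cells seeded at 5 × 10^3 per well and allowed 24 h before test compound addition at 10, 20, 40, 60, 80 and 100 μmol/L. After 48 h exposure, MTT was added for 4 h at 37 °C. Formazan was dissolved in DMSO, and absorbance was read at 570 nm.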

Sequence of PDE9A2 (O76083 1-533 isoform O76083-2): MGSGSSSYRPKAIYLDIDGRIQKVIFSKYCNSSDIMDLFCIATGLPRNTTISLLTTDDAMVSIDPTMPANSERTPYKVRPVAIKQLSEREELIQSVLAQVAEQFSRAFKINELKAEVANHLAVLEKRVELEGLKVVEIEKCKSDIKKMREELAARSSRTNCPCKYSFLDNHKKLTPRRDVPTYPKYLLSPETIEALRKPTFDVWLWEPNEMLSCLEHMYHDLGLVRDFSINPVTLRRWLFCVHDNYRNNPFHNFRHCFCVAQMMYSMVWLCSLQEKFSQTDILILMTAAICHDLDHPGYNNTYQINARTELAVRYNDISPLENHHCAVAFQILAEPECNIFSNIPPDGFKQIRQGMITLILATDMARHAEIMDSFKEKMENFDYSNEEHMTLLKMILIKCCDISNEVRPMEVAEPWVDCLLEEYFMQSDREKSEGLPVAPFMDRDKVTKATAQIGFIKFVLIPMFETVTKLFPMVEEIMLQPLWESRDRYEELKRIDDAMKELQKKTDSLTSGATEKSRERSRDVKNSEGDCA

IC50 (PDE9A2) | inhibition against PDE9A (PDE9A2; at the concentration of 5 mmol/L) | fold more potent than PF-04447943 (PDE9 IC50) (PDE9A2; vs PF-04447943) [fold] | fold increase of IC50 potency compared with compound 5b (PDE9A2; vs compound 5b) [fold] | Structure (SMILES) | viability at 48 h, 40 μmol/L [1] [%] | viability at 48 h, 100 μmol/L [1] [%]
76 nM | – | – | – | COc1cc(/C=C2\SC(=O)NC2=O)ccc1OCCNc1nc2c(cnn2C2CCCC2)c(=O)[nH]1 [Compound 11d, (Z)-5-(4-(2-((1-Cyclopentyl-4-oxo-4,5-dihydro-1H-pyrazolo[3,4-d]pyrimidin-6-yl)amino)ethoxy)-3-methoxybenzylidene)thiazolidine-2,4-dione] | – | –
< 5 nM and 3.5 nM | – | – | – | O=C1NC(=O)C(Cc2ccc(OCCNc3nc4c(cnn4C4CCCC4)c(=O)[nH]3)c(F)c2)S1 (centres unmarked) [Compound 14a, 5-(4-(2-((1-Cyclopentyl-4-oxo-4,5-dihydro-1H-pyrazolo[3,4-d]pyrimidin-6-yl)amino)ethoxy)-3-fluorobenzyl)thiazolidine-2,4-dione] | 82 | 52
< 5 nM and 3.3 nM | – | – | – | COc1cc(/C=C2\SC(=O)NC2=O)cc(F)c1OCCNc1nc2c(cnn2C2CCCC2)c(=O)[nH]1 [Compound 11c, (Z)-5-(4-(2-((1-Cyclopentyl-4-oxo-4,5-dihydro-1H-pyrazolo[3,4-d]pyrimidin-6-yl)amino)ethoxy)-3-fluoro-5-methoxybenzylidene)thiazolidine-2,4-dione] | 84 | 57
– | no inhibition | – | – | CN(CCOc1ccc(CC2SC(=O)NC2=O)cc1)c1ccccn1 (centres unmarked) [Rosiglitazone, reference compound] | – | –
< 5 nM and 4.2 nM | – | – | – | COc1cc(CC2SC(=O)NC2=O)cc(F)c1OCCNc1nc2c(cnn2C2CCCC2)c(=O)[nH]1 (centres unmarked) [Compound 14c, 5-(4-(2-((1-Cyclopentyl-4-oxo-4,5-dihydro-1H-pyrazolo[3,4-d]pyrimidin-6-yl)amino)ethoxy)-3-fluoro-5-methoxybenzyl)thiazolidine-2,4-dione] | 93 | 62
< 5 nM | – | 8 | 20 | O=C1NC(=O)/C(=C/c2ccc(OCCNc3nc4c(cnn4C4CCCC4)c(=O)[nH]3)c(F)c2)S1 [Compound 11a, (Z)-5-(4-(2-((1-Cyclopentyl-4-oxo-4,5-dihydro-1H-pyrazolo[3,4-d]pyrimidin-6-yl)amino)ethoxy)-3-fluorobenzylidene)thiazolidine-2,4-dione] | 55 | 34
98 nM | – | – | – | C[C@@H](COc1ccc(CC2SC(=O)NC2=O)cc1)Nc1nc2c(cnn2C2CCCC2)c(=O)[nH]1 (stereo partly drawn) [Compound 15, 5-(4-((S)-2-((1-Cyclopentyl-4-oxo-4,5-dihydro-1H-pyrazolo[3,4-d]pyrimidin-6-yl)amino)propoxy)benzyl)thiazolidine-2,4-dione] | – | –
